Source: ChEMBL document CHEMBL1255190, “The selected flavonol glycoside derived from Sophorae Flos improves glucose uptake and inhibits adipocyte differentiation via activation AMPK in 3T3-L1 cells” (Bioorg Med Chem Lett, 2010)
Activity calls are given as the source filed them. The rule behind the calls is not given here.

Experiments:
Type in all cases: cell-based
[1] = target: 5'-AMP-activated protein kinase catalytic subunit alpha-2 (Mus musculus) (UniProt Q8BRK8); assay: Inhibition of AMPK-mediated adipocyte differentiation in mouse 3T3L1 cells; conditions: 3T3-L1
Procedure, shortened: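 Compound (0, 5, 10 or 20 uM) co-applied with MDI differentiation medium on day 0 for 48 h. Differentiation ended at day 6 and lipid droplets were stained with Oil red O. Triplicate runs, means ± S.D.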

3T3-L1 = assay: Cytotoxicity against mouse 3T3L1 cells at 20 uM after 24 hrs; conditions: 3t3-l1, 24 h
Procedure, shortened: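 3T3-L1 cells exposed to compounds at 5-100 uM for 24 h. Viability was assessed under Mosmann's conditions.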

[2] = target: 5'-AMP-activated protein kinase catalytic subunit alpha-2 (Mus musculus) (UniProt Q8BRK8); assay: Induction of AMPK-mediated ACC phosphorylation in mouse 3T3L1 cells at 10 uM by Western blotting; conditions: 3T3-L1
Procedure, shortened: (§1)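 Mouse 3T3-L1 cells exposed to test compound at 10 uM. Phosphorylated AMPK and its downstream target ACC were detected by western blot. Experiments were run in triplicate, with data given as means ± S.D. Groups were compared by one-way ANOVA with the Newman-Keuls test, significance p < 0.05.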

[3] = target: 5'-AMP-activated protein kinase catalytic subunit alpha-2 (Mus musculus) (UniProt Q8BRK8); assay: Induction of AMPK phosphorylation in mouse 3T3L1 cells at 10 uM by Western blotting; conditions: 3T3-L1; procedure, shortened: as §1
[4] = target: 5'-AMP-activated protein kinase catalytic subunit alpha-2 (Mus musculus) (UniProt Q8BRK8); assay: Inhibition of AMPK in mouse 3T3L1 cells assessed as inhibition of PPARgamma gene expression by RT-PCR; conditions: 3T3-L1
Procedure, shortened: (§2)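 MDI-induced differentiating 3T3-L1 cells were given 0, 5, 10 or 20 uM. Per the legend, cells were treated for 6 h. RNA was extracted with Trizol and RT-PCR run with specific primers for the adipogenic markers. Triplicate runs; one-way ANOVA with Newman-Keuls test.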

[5] = target: 5'-AMP-activated protein kinase catalytic subunit alpha-2 (Mus musculus) (UniProt Q8BRK8); assay: Inhibition of AMPK in mouse 3T3L1 cells assessed as inhibition of SREBP1c level by Western blotting; conditions: 3T3-L1
Procedure, shortened: (§3)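 Western blot of lysates from 3T3-L1 cells undergoing MDI-induced differentiation. Cells received 0, 5, 10 or 20 uM from day 0. Probed for FAS, SREBP-1c, C/EBPa and PPARgamma. Triplicate runs; one-way ANOVA with Newman-Keuls test.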

[6] = target: 5'-AMP-activated protein kinase catalytic subunit alpha-2 (Mus musculus) (UniProt Q8BRK8); assay: Inhibition of AMPK in mouse 3T3L1 cells assessed as inhibition of C/EBPalpha gene expression by RT-PCR; conditions: 3T3-L1; procedure, shortened: as §2
[7] = target: 5'-AMP-activated protein kinase catalytic subunit alpha-2 (Mus musculus) (UniProt Q8BRK8); assay: Inhibition of AMPK-mediated glucose uptake in mouse 3T3L1 cells; conditions: 3T3-L1
Procedure, shortened: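 Differentiated 3T3-L1 adipocytes incubated 1 h with 5, 10 or 20 uM, with 200 nM insulin as reference. 2-Deoxy-D-[3H]-glucose uptake was then measured. For AMPK dependence, 10 uM was tested with or without compound C (10 uM). Triplicate runs, means ± S.D., p<0.05.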

[8] = target: 5'-AMP-activated protein kinase catalytic subunit alpha-2 (Mus musculus) (UniProt Q8BRK8); assay: Inhibition of AMPK in mouse 3T3L1 cells assessed as inhibition of FAS gene expression by RT-PCR; conditions: 3T3-L1; procedure, shortened: as §2
[9] = target: 5'-AMP-activated protein kinase catalytic subunit alpha-2 (Mus musculus) (UniProt Q8BRK8); assay: Inhibition of AMPK in mouse 3T3L1 cells assessed as inhibition of FAS level by Western blotting; conditions: 3T3-L1; procedure, shortened: as §3
[10] = target: 5'-AMP-activated protein kinase catalytic subunit alpha-2 (Mus musculus) (UniProt Q8BRK8); assay: Inhibition of AMPK in mouse 3T3L1 cells assessed as inhibition of PPARgamma level by Western blotting; conditions: 3T3-L1; procedure, shortened: as §3
[11] = target: 5'-AMP-activated protein kinase catalytic subunit alpha-2 (Mus musculus) (UniProt Q8BRK8); assay: Inhibition of AMPK in mouse 3T3L1 cells assessed as inhibition of C/EBPalpha level by Western blotting; conditions: 3T3-L1; procedure, shortened: as §3

5'-AMP-activated protein kinase catalytic subunit alpha-2 (Mus musculus), sequence (Q8BRK8 whole entry): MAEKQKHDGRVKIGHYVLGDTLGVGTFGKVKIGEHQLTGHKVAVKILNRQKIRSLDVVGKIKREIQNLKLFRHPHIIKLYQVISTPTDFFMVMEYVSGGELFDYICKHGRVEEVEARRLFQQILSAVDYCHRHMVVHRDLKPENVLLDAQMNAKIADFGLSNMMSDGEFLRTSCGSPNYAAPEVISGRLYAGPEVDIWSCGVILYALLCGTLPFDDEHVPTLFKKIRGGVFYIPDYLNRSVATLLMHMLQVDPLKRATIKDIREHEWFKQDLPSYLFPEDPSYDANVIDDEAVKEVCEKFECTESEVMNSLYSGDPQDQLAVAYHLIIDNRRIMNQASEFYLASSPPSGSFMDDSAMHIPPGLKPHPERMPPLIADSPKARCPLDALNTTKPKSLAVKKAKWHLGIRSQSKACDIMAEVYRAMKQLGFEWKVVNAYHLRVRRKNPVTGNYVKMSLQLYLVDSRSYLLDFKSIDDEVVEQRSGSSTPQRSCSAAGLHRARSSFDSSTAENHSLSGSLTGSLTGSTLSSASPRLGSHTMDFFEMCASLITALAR

Compound | Activity [1] | Activity (3T3-L1) | further results
C[C@@H]1O[C@@H](OC[C@H]2O[C@@H](Oc3c(-c4ccc(O)c(O)c4)oc4cc(O)cc(O)c4c3=O)[C@H](O)[C@@H](O)[C@@H]2O)[C@H](O)[C@H](O[C@@H]2OC[C@@H](O)[C@H](O)[C@H]2O)[C@H]1O | Active | Non-toxic | 
O=c1c(O[C@@H]2O[C@H](CO)[C@@H](O)[C@H](O)[C@H]2O)c(-c2ccc(O)cc2)oc2cc(O)cc(O)c12 [ASTRAGALIN] | Active | Non-toxic | 
O=c1c(O[C@@H]2O[C@H](CO)[C@@H](O)[C@H](O)[C@H]2O)c(-c2ccc(O)c(O)c2)oc2cc(O)cc(O)c12 [ISOQUERCETIN] | Active | Non-toxic | 
COc1cc(-c2oc3cc(O)cc(O)c3c(=O)c2O[C@@H]2O[C@H](CO[C@@H]3O[C@@H](C)[C@H](O)[C@@H](O)[C@H]3O)[C@@H](O)[C@H](O)[C@H]2O)ccc1O [NARCISSIN] | Active | Non-toxic | 
O=c1c(O)c(-c2ccc(O)c(O)c2)oc2cc(O)cc(O[C@@H]3O[C@H](CO)[C@@H](O)[C@H](O)[C@H]3O)c12 | Active | Non-toxic | 
O=c1c(O)c(-c2ccc(O)c(O)c2)oc2cc(O)cc(O)c12 [QUERCETIN] | Active | Non-toxic | Activity [2]: Active; Activity [3]: Active
C[C@@H]1O[C@@H](OC[C@H]2O[C@@H](Oc3c(-c4ccc(O)c(O)c4)oc4cc(O)cc(O)c4c3=O)[C@H](O)[C@@H](O)[C@@H]2O)[C@H](O)[C@H](O)[C@H]1O [RUTIN] | Active | Non-toxic | 
C[C@@H]1O[C@@H](OC[C@H]2O[C@@H](Oc3c(-c4ccc(O)c(O)c4)oc4cc(O)cc(O)c4c3=O)[C@H](O)[C@@H](O)[C@@H]2O)[C@H](O)[C@H](O[C@@H]2O[C@H](CO)[C@@H](O)[C@H](O)[C@H]2O)[C@H]1O | Active | Non-toxic | Activity [4]: Active; Activity [2]: Active; Activity [5]: Dose-dependent effect; Activity [3]: Active; Activity [6]: Active; Activity [7]: Active; Activity [8]: Active; Activity [9]: Dose-dependent effect; Activity [10]: Dose-dependent effect; Activity [11]: Dose-dependent effect
O=c1c(O)c(-c2ccc(O)cc2)oc2cc(O)cc(O)c12 [KAEMPFEROL] | Active | Non-toxic | 
